Experimental data from ChEMBL document CHEMBL5724801, “EUbOPEN Chemogenomics Library - Multiplex” (2024).
Several values for one entry are separate records, joined by “and”; a condition that tells them apart may be missing. Equal values may be shown once.

Tested on: U2OS
Test: Multiplex assay against U2OS
Type: toxicity, cell-based
Details: human
How it was run: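 Per cents of healthy-nucleus cells form the tubulin, mitochondrial-mass and membrane-permeability phenotype values. Live cells were stained at seeding with Hoechst33342, BioTracker Green Microtubule Cytoskeleton Dye, MitoTracker Red and Annexin V Alexa Fluor 680. After compound addition they were imaged on a CQ1 microscope at 37°C and 5% CO2, and CellPathfinder machine-learning gating split them into Hoechst high-intensity objects or normal cells, normal cells into healthy, pyknosed or fragmented nuclei, and pyknosed cells into mitotic or apoptotic.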

[1] = 12 h, 1 µM, compound concentration 1 uM
[2] = 12 h, 10 µM, compound concentration 10 uM
[3] = 24 h, 1 µM, compound concentration 1 uM
[4] = 24 h, 10 µM, compound concentration 10 uM
[5] = 48 h, 1 µM, compound concentration 1 uM
[6] = 48 h, 10 µM, compound concentration 10 uM

## CC(N)C1CCC(C(=O)Nc2ccncc2)CC1 (configuration not stated)
[1]
  Population Apoptotic (%): 33.33% and 18.75%
  Population Fragmented Nuclei (%): 1.02% and 1.57%
  Population Healthy Nuclei (%): 90.39% and 81.68%
  Population Hoechst High Intensity Objects (%): 0%
  Population Membrane Permeable-Phenotype (%): 0.68% and 1.28%
  Population Mitochondria Different-Phenotype (%): 0.68% and 3.21%
  Population Mitotic Cells (%): 66.67% and 81.25%
  Population Normal (%): 100%
  Population Pyknosed Nuclei (%): 8.59% and 16.75%
  Population Tubulin-Different-Phenotype (%): 0.23% and 0.64%
  Total Cell Count: 489 and 191
[2]
  Population Apoptotic (%): 31.03% and 27.78%
  Population Fragmented Nuclei (%): 0.73% and 1.2%
  Population Healthy Nuclei (%): 92.2% and 87.95%
  Population Hoechst High Intensity Objects (%): 0%
  Population Membrane Permeable-Phenotype (%): 1.32% and 1.37%
  Population Mitochondria Different-Phenotype (%): 0% and 11.64%
  Population Mitotic Cells (%): 68.97% and 72.22%
  Population Normal (%): 100%
  Population Pyknosed Nuclei (%): 7.07% and 10.84%
  Population Tubulin-Different-Phenotype (%): 0.79% and 0.68%
  Total Cell Count: 410 and 166
[3]
  Population Apoptotic (%): 41.18% and 41.67%
  Population Fragmented Nuclei (%): 2.2% and 3.47%
  Population Healthy Nuclei (%): 90.32% and 87.26%
  Population Hoechst High Intensity Objects (%): 0%
  Population Membrane Permeable-Phenotype (%): 0.65% and 1.33%
  Population Mitochondria Different-Phenotype (%): 0.16% and 3.1%
  Population Mitotic Cells (%): 58.82% and 58.33%
  Population Normal (%): 100%
  Population Pyknosed Nuclei (%): 7.48% and 9.27%
  Population Tubulin-Different-Phenotype (%): 0.81% and 0.88%
  Total Cell Count: 682 and 259
[4]
  Population Apoptotic (%): 32.08% and 28.57%
  Population Fragmented Nuclei (%): 1.38% and 0%
  Population Healthy Nuclei (%): 89.48% and 85.29%
  Population Hoechst High Intensity Objects (%): 0%
  Population Membrane Permeable-Phenotype (%): 0.19% and 1.48%
  Population Mitochondria Different-Phenotype (%): 0.19% and 6.9%
  Population Mitotic Cells (%): 67.92% and 71.43%
  Population Normal (%): 100%
  Population Pyknosed Nuclei (%): 9.14% and 14.71%
  Population Tubulin-Different-Phenotype (%): 0.19% and 0.49%
  Total Cell Count: 580 and 238
[5]
  Population Apoptotic (%): 48.51% and 53.33%
  Population Fragmented Nuclei (%): 2.96% and 2.17%
  Population Healthy Nuclei (%): 89.37% and 88.07%
  Population Hoechst High Intensity Objects (%): 0%
  Population Membrane Permeable-Phenotype (%): 1.02% and 1.48%
  Population Mitochondria Different-Phenotype (%): 0.08% and 2.46%
  Population Mitotic Cells (%): 51.49% and 46.67%
  Population Normal (%): 100%
  Population Pyknosed Nuclei (%): 7.67% and 9.76%
  Population Tubulin-Different-Phenotype (%): 0.51% and 0.25%
  Total Cell Count: 1317 and 461
[6]
  Population Apoptotic (%): 45.33% and 46.15%
  Population Fragmented Nuclei (%): 3.3% and 1%
  Population Healthy Nuclei (%): 89.84% and 86%
  Population Hoechst High Intensity Objects (%): 0.18% and 0%
  Population Membrane Permeable-Phenotype (%): 0.82% and 1.45%
  Population Mitochondria Different-Phenotype (%): 0.1% and 4.94%
  Population Mitotic Cells (%): 54.67% and 53.85%
  Population Normal (%): 99.82% and 100%
  Population Pyknosed Nuclei (%): 6.87% and 13%
  Population Tubulin-Different-Phenotype (%): 0.1% and 0.29%
  Total Cell Count: 1094 and 400

## CC[C@@H](C)Nc1nc(C)nc2c(-c3ccc(OC)nc3C)c(C)nn12 [PEXACERFONT]
[1]
  Population Apoptotic (%): 73% and 87%
  Population Fragmented Nuclei (%): 24% and 17%
  Population Healthy Nuclei (%): 66% and 76%
  Population Hoechst High Intensity Objects (%): 3% and 0%
  Population Membrane Permeable-Phenotype (%): 2% and 1%
  Population Mitochondria Different-Phenotype (%): 3% and 0%
  Population Mitotic Cells (%): 26% and 12%
  Population Normal (%): 96% and 99%
  Population Pyknosed Nuclei (%): 9% and 5%
  Population Tubulin-Different-Phenotype (%): 2% and 0%
  Total Cell Count: 258 and 136
[2]
  Population Apoptotic (%): 90%
  Population Fragmented Nuclei (%): 26% and 21%
  Population Healthy Nuclei (%): 64% and 70%
  Population Hoechst High Intensity Objects (%): 1%
  Population Membrane Permeable-Phenotype (%): 2% and 12%
  Population Mitochondria Different-Phenotype (%): 1% and 7%
  Population Mitotic Cells (%): 9% and 10%
  Population Normal (%): 98%
  Population Pyknosed Nuclei (%): 8% and 7%
  Population Tubulin-Different-Phenotype (%): 1% and 4%
  Total Cell Count: 265 and 128
[3]
  Population Apoptotic (%): 80% and 85%
  Population Fragmented Nuclei (%): 21% and 16%
  Population Healthy Nuclei (%): 69% and 75%
  Population Hoechst High Intensity Objects (%): 2%
  Population Membrane Permeable-Phenotype (%): 5% and 3%
  Population Mitochondria Different-Phenotype (%): 2% and 6%
  Population Mitotic Cells (%): 20% and 14%
  Population Normal (%): 97%
  Population Pyknosed Nuclei (%): 8%
  Population Tubulin-Different-Phenotype (%): 2%
  Total Cell Count: 346 and 172
[4]
  Population Apoptotic (%): 80% and 92%
  Population Fragmented Nuclei (%): 21% and 14%
  Population Healthy Nuclei (%): 71% and 77%
  Population Hoechst High Intensity Objects (%): 2% and 0%
  Population Membrane Permeable-Phenotype (%): 5% and 7%
  Population Mitochondria Different-Phenotype (%): 3%
  Population Mitotic Cells (%): 19% and 7%
  Population Normal (%): 97% and 99%
  Population Pyknosed Nuclei (%): 7% and 8%
  Population Tubulin-Different-Phenotype (%): 4% and 3%
  Total Cell Count: 307 and 159
[5]
  Population Apoptotic (%): 88% and 91%
  Population Fragmented Nuclei (%): 16%
  Population Healthy Nuclei (%): 75% and 73%
  Population Hoechst High Intensity Objects (%): 1% and 2%
  Population Membrane Permeable-Phenotype (%): 3% and 5%
  Population Mitochondria Different-Phenotype (%): 1% and 4%
  Population Mitotic Cells (%): 11% and 8%
  Population Normal (%): 98% and 97%
  Population Pyknosed Nuclei (%): 7% and 9%
  Population Tubulin-Different-Phenotype (%): 1% and 4%
  Total Cell Count: 476 and 261
[6]
  Population Apoptotic (%): 94% and 100%
  Population Fragmented Nuclei (%): 17% and 13%
  Population Healthy Nuclei (%): 74% and 77%
  Population Hoechst High Intensity Objects (%): 1%
  Population Membrane Permeable-Phenotype (%): 4% and 6%
  Population Mitochondria Different-Phenotype (%): 1% and 3%
  Population Mitotic Cells (%): 5% and 0%
  Population Normal (%): 98%
  Population Pyknosed Nuclei (%): 8%
  Population Tubulin-Different-Phenotype (%): 1% and 2%
  Total Cell Count: 478 and 242
